In ChEMBL document CHEMBL1134780, “Indolequinone antitumor agents: correlation between quinone structure and rate of metabolism by recombinant human NAD(P)H:quinone oxidoreductase. Part 2” (J Med Chem, 2001):

How the values were obtained:
[1] = molecular target: NAD(P)H dehydrogenase [quinone] 1 (Homo sapiens) (UniProt P15559); test: NADH oxidation is used as a measure metabolism since 1 mol of NADH is oxidized for each mole of compound that is reduced; type: functional
[2] = system: BE-WT; test: Cytotoxicity against BE human colon carcinoma cell lines BE-WT(No NQO1 activity); type: functional, cell-based
Method in brief: (§1)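 MTT assay in BE colon carcinoma cells, wild-type (BE-WT) or stably transfected with human NQO1 cDNA (BE-NQ). Cells grown in MEM/10% FBS at 37 °C, 5% CO2, plated at (1–2) × 10^4 cells/mL and attached 16 h. Drug exposure 2 h, then drug-free medium for 5–7 days. MTT for 4 h, formazan dissolved in DMSO, A550. IC50 taken from % control versus concentration plots.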

[3] = system: BE-NQ; test: Cytotoxicity against BE human colon carcinoma cell lines BE-NQ( high NQO1 activity); type: functional, cell-based; method in brief: as §1
[4] = molecular target: NAD(P)H dehydrogenase [quinone] 1 (Homo sapiens) (UniProt P15559); test: Ability to inactivate Recombinant human NQO1; type: functional; set-up: concentration or dose not given beside the values
Method in brief: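 Recombinant hNQO1 (1–2 µg) preincubated 30 min at 22 °C with 10 µM indolequinone, with or without 100 µM NADH, in 25 mM Tris-HCl pH 7.4 + 2 mg/mL Tween-20. Reaction stopped with cold Tris-HCl/250 mM sucrose. Residual activity measured as reduction of 40 µM DPIP with 200 µM NADH (0.7 mg/mL BSA) at 600 nm for 30 s. Reported as % remaining, +NADH versus −NADH.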

Sequence of NAD(P)H dehydrogenase [quinone] 1 (Homo sapiens) (P15559 whole entry): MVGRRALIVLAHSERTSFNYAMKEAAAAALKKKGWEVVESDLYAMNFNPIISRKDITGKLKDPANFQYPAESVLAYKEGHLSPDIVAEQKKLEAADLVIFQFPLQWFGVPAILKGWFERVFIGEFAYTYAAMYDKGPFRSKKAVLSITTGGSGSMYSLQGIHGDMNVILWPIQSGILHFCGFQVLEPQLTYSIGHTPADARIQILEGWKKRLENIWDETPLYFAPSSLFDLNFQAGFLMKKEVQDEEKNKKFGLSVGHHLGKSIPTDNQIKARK

`COC1=CC(=O)c2c(c(COc3ccccc3)c(C)n2C)C1=O` showed a Metabolism [1] of 0.28 µM/min/mg.

`COC1=CC(=O)c2c(c(CO)c(-c3ccc4ccccc4c3)n2C)C1=O` was tested, and the IC50 [2] was > 50 µM, the IC50 [3] was > 50 µM and the Metabolism [1] was 4 µM/min/mg.

`COC1=CC(=O)c2c(c(CO)c(C)n2-c2ccccc2)C1=O` was tested, and the Metabolism [1] was 6 µM/min/mg.

`CCCn1c(C)c(C(=O)OCC)c2c1C(=O)C(C)=C(OC)C2=O` showed a Metabolism [1] of 18.6 µM/min/mg.

`CCc1c(C(=O)OC)c2c(n1Cc1ccccc1)C(=O)C=C(OC)C2=O` gave a Metabolism [1] of 9.3 µM/min/mg.

Work on `Cc1c(C(C)O)c2c(n1C)C(=O)C=C(N1CCOCC1)C2=O` (centres undefined) yielded a Metabolism [1] of 0.27 µM/min/mg.

`COC1=CC(=O)c2c(c(CO)c(C)n2-c2ccc(F)cc2)C1=O` gave a Metabolism [1] of 9.2 µM/min/mg.

`COC1=CC(=O)c2[nH]c(C)c(C(C)=O)c2C1=O` showed a Metabolism [1] of 29.8 µM/min/mg.

For `COC1=CC(=O)c2c(c(CO)c(C)n2C2CC2)C1=O`, the Metabolism [1] was 14 µM/min/mg.

Molecule `COC1=CC(=O)c2c(c(COC(C)=O)c(C)n2C)C1=O` has an Enzyme activity [4] of 0%.

With `CCOC(=O)c1c2c(n(C)c1-c1ccc3ccccc3c1)C(=O)C=C(OC)C2=O` the IC50 [2] was 49 µM, the IC50 [3] was > 50 µM and the Metabolism [1] was 0.23 µM/min/mg.

With `COC1=CC(=O)c2c(c(CO)cn2C)C1=O` the Enzyme activity [4] was 96%, the IC50 [2] was > 50 µM and the IC50 [3] was > 50 µM. For the same molecule, the Metabolism [1] was 13.6 µM/min/mg.

For `CCCn1c(C)c(C(=O)OCC)c2c1C(=O)C=C(OC)C2=O`, the Metabolism [1] was 77.6 µM/min/mg.

`COC1=CC(=O)c2c(c(C(C)O)c(C)n2C)C1=O` (centres undefined) was tested, and the Metabolism [1] was 10.4 µM/min/mg.

`COC1=CC(=O)c2c(c(COc3ccc([N+](=O)[O-])cc3OC)c(C)n2C)C1=O` was tested, and the IC50 [2] was 1.5 µM, the IC50 [3] was 0.51 µM and the Metabolism [1] was 0.05 µM/min/mg.

Molecule `COC1=C(C)C(=O)c2c(c(CO)c(C)n2-c2ccccc2)C1=O` has a Metabolism [1] of 3 µM/min/mg.

For `COC1=C(C)C(=O)c2c(c(CO)c(C)n2CCN2CCOCC2)C1=O`, the Metabolism [1] was 7.6 µM/min/mg.

Molecule `COC(=O)c1c2c(n(C)c1C)C(=O)C(C)=C(OC)C2=O` has a Metabolism [1] of 13.7 µM/min/mg.

In the case of `CCOC(=S)SCc1c2c(n(C)c1C)C(=O)C=C(OC)C2=O`, the IC50 [2] is reported as > 50 µM, the IC50 [3] is reported as > 50 µM and the Metabolism [1] is reported as 1.1 µM/min/mg.

`CCOC(=O)c1c2c(n(-c3ccccc3)c1C)C(=O)C=C(OC)C2=O` was tested, and the Metabolism [1] was 16.4 µM/min/mg.

Work on `CCOC(=O)CNC(=O)OCc1c2c(n(C)c1C)C(=O)C=C(OC)C2=O` yielded an Enzyme activity [4] of 19%, an IC50 [2] of 3.8 µM and an IC50 [3] of 3.2 µM. The Metabolism [1] was 0.11 µM/min/mg.

In the case of `COC1=CC(=O)c2c(c(COc3cc([N+](=O)[O-])ccc3OC)c(C)n2C)C1=O`, the Enzyme activity [4] is reported as 13%, the IC50 [2] is reported as 34.4 µM and the IC50 [3] is reported as 6.5 µM. The Metabolism [1] was 0.05 µM/min/mg.

`CCOC(=O)c1c2c(n(-c3ccc(F)cc3)c1C)C(=O)C=C(OC)C2=O` was tested, and the Metabolism [1] was 3.9 µM/min/mg.

With `CCOC(=O)c1c2c(n(CCN3CCOCC3)c1C)C(=O)C(C)=C(OC)C2=O` the Metabolism [1] was 39.4 µM/min/mg.

`COC1=CC(=O)c2c(c(COc3ccc([N+](=O)[O-])cc3F)c(C)n2C)C1=O` showed an Enzyme activity [4] of 0%, an IC50 [2] of 1.5 µM and an IC50 [3] of 1.2 µM. It also gave a Metabolism [1] of 0.05 µM/min/mg.

In the case of `CCc1c(CO)c2c(n1Cc1ccccc1)C(=O)C=C(OC)C2=O`, the Metabolism [1] is reported as 0.9 µM/min/mg.

For `CCCn1c(C)c(CO)c2c1C(=O)C(C)=C(OC)C2=O`, the Metabolism [1] was 1.7 µM/min/mg.

With `COC1=CC(=O)c2[nH]c(C)c(C(C)O)c2C1=O` (centres undefined) the Metabolism [1] was 27.7 µM/min/mg.

`CCCn1c(C)c(CO)c2c1C(=O)C=C(OC)C2=O` gave a Metabolism [1] of 1.3 µM/min/mg.

Work on `COC1=CC(=O)c2c(c(COC(=O)Cc3ccc(-c4ccccc4)cc3)c(C)n2C)C1=O` yielded an Enzyme activity [4] of 0%, an IC50 [2] of 5.5 µM and an IC50 [3] of 5.1 µM. The Metabolism [1] was 0.09 µM/min/mg.

In the case of `COC1=CC(=O)c2c(c(COc3ccc([N+](=O)[O-])cc3)cn2C)C1=O`, the Enzyme activity [4] is reported as 52%, the IC50 [2] is reported as 1.05 µM and the IC50 [3] is reported as 0.44 µM. It also gave a Metabolism [1] of 0.29 µM/min/mg.

In the case of `CCOC(=O)c1c2c(n(C3CC3)c1C)C(=O)C=C(OC)C2=O`, the Metabolism [1] is reported as 36.6 µM/min/mg.

`CCOC(=O)c1c2c(n(-c3ccccc3)c1C)C(=O)C(C)=C(OC)C2=O` showed a Metabolism [1] of 7.9 µM/min/mg.

In the case of `CN1CCN(C2=CC(=O)c3c(c(CO)c(-c4ccccc4)n3C)C2=O)CC1`, the Metabolism [1] is reported as 0.15 µM/min/mg.

For `COC1=CC(=O)c2c(c(COc3ccc(NC(C)=O)cc3)c(C)n2C)C1=O`, the IC50 [2] was 10.3 µM, the IC50 [3] was 6.6 µM and the Metabolism [1] was 0.38 µM/min/mg.

`COC1=C(C)C(=O)c2c(c(CO)c(C)n2C)C1=O` gave a Metabolism [1] of 3.8 µM/min/mg.
